Laboratory results taken from ChEMBL document CHEMBL1124186, “Synthesis and evaluation of tylosin-related macrolides modified at the aldehyde function: a new series of orally effective antibiotics” (1988).
In brackets after ≈: the same amount, converted by molar mass.

Legend:
[1] = test system: Clostridioides difficile; experiment: In vitro antimicrobial activity against anaerobic bacteria Clostridium difficile 2994; assay type: functional
[2] = test system: Chlamydia trachomatis; experiment: In vitro antimicrobial activity against chlamydia trachomatis.; assay type: functional
[3] = test system: Staphylococcus aureus; experiment: In vitro antimicrobial activity against aerobic bacteria Staphylococcus aureus X400; assay type: functional
[4] = test system: Fusobacterium necrophorum; experiment: In vitro antimicrobial activity against anaerobic bacteria usobacterium necrophorum 6054A; assay type: functional
[5] = test system: Streptococcus; experiment: In vitro antimicrobial activity against aerobic bacteria Streptococcus D 8043; assay type: functional
[6] = test system: Prevotella melaninogenica; experiment: In vitro antimicrobial activity against anaerobic bacteria bacteroides melaninogenicus 2736; assay type: functional
[7] = test system: Staphylococcus aureus; experiment: In vivo activity against experimental infections in mice Staphylococcus aureus X1 when administered orally; assay type: functional; settings: po
[8] = test system: Mus musculus; experiment: Peripheral plasma levels in mice after oral administration of 50 mg/kg dose for 2 hr; assay type: functional, organism-based; design: dose 50 mg/kg
Outline: (§1)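 Mice were given the compound orally and sampled for peripheral plasma at each time point. Plasma was assayed microbiologically against Micrococcus luteus seeded in Antibiotic Medium 1. Inhibition zone sizes were read, and concentrations were calculated from each compound's own standard curve. Each value is the mean of five mice per time point.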

[9] = test system: Rattus norvegicus; experiment: Peripheral plasma levels in rats after oral administration of 100 mg/kg dose for 0.25 hr; assay type: functional, organism-based; design: dose 100 mg/kg
Outline: (§2)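 Rats received 100 mg/kg orally and were sampled for peripheral plasma. Concentrations were measured by Micrococcus luteus agar-diffusion microbiological assay in Antibiotic Medium 1, with zone sizes converted using the standard curve for the appropriate compound. Each value is the average of three rats per time point.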

[10] = test system: Streptococcus pyogenes; experiment: In vivo effective dose against experimental infections in rodent caused by Streptococcus pyogenes C203 when administered orally; assay type: functional; settings: po
[11] = test system: Staphylococcus aureus; experiment: In vitro antimicrobial activity against aerobic bacteria Staphylococcus aureus V140,; assay type: functional
[12] = In vitro antimicrobial activity against anaerobic bacteria peptostreptococcus intermedius 1264; assay type: functional
[13] = test system: Mus musculus; experiment: Peripheral plasma levels in mice after oral administration of 50 mg/kg dose for 4 hr; assay type: functional, organism-based; design: dose 50 mg/kg; outline: as §1
[14] = test system: Rattus norvegicus; experiment: Peripheral plasma levels in rats after oral administration of 100 mg/kg dose for 4 hr; assay type: functional, organism-based; design: dose 100 mg/kg; outline: as §2
[15] = test system: Prevotella melaninogenica; experiment: In vitro antimicrobial activity against anaerobic bacteria bacteroides melaninogenicus 1856,; assay type: functional
[16] = test system: Staphylococcus epidermidis; experiment: In vitro antimicrobial activity against aerobic bacteria Streptococcus epi 270; assay type: functional
[17] = test system: Phocaeicola vulgatus; experiment: In vitro antimicrobial activity against anaerobic bacteria bacteroides vulgatus 1211; assay type: functional
[18] = test system: Haemophilus parainfluenzae; experiment: In vitro antimicrobial activity against aerobic bacteria Haemophilus parainfluenzae 9796; assay type: functional
[19] = test system: Rattus norvegicus; experiment: Peripheral plasma levels in rats after oral administration of 100 mg/kg dose for 2 hr; assay type: functional, organism-based; design: dose 100 mg/kg; outline: as §2
[20] = test system: Mus musculus; experiment: Peripheral plasma levels in mice after oral administration of 100 mg/kg dose for 0.5 hr; assay type: functional, organism-based; design: dose 100 mg/kg; outline: as §1
[21] = test system: Haemophilus influenzae; experiment: In vitro antimicrobial activity against Haemophilus influenzae.; assay type: functional
[22] = test system: Staphylococcus epidermidis; experiment: In vitro antimicrobial activity against aerobic bacteria Streptococcus epi 222; assay type: functional
[23] = test system: Streptococcus; experiment: In vitro antimicrobial activity against aerobic bacteria Streptococcus G Kruder; assay type: functional; settings: Streptococcus; read-out: MIC
[24] = test system: Clostridium septicum; experiment: In vitro antimicrobial activity against anaerobic bacteria clostridium septicum 1128; assay type: functional
[25] = test system: Clostridium perfringens; experiment: In vitro antimicrobial activity against anaerobic bacteria clostridium perfringens 81,; assay type: functional
[26] = test system: Streptococcus; experiment: In vitro antimicrobial activity against aerobic bacteria Streptococcus B 8; assay type: functional
[27] = test system: Mus musculus; experiment: Peripheral plasma levels in mice after oral administration of 50 mg/kg dose for 1 hr; assay type: functional, organism-based; design: dose 50 mg/kg; outline: as §1
[28] = test system: Streptococcus; experiment: In vitro antimicrobial activity against aerobic bacteria Streptococcus D 2041; assay type: functional
[29] = test system: Enterococcus faecium; experiment: In vitro antimicrobial activity against Streptococcus faecium X66; assay type: functional, streptococcus fae-cium
[30] = test system: Streptococcus pneumoniae; experiment: In vitro antimicrobial activity against Streptococcus pneumoniae; assay type: functional
[31] = test system: Staphylococcus aureus; experiment: In vitro antimicrobial activity against aerobic bacteria Staphylococcus aureus 513E; assay type: functional
[32] = test system: Rattus norvegicus; experiment: Peripheral plasma levels in rats after oral administration of 100 mg/kg dose for 1 hr; assay type: functional, organism-based; design: dose 100 mg/kg; outline: as §2
[33] = test system: Streptococcus; experiment: In vitro antimicrobial activity against aerobic bacteria Streptococcus B 14; assay type: functional
[34] = test system: Streptococcus; experiment: In vitro antimicrobial activity against aerobic bacteria Streptococcus C 24; assay type: functional

CC[C@H]1OC(=O)C[C@@H](O)[C@H](C)[C@@H](O[C@@H]2O[C@H](C)[C@@H](O)[C@H](N(C)C)[C@H]2O)[C@@H](CCOc2ccccc2)C[C@@H](C)C(=O)/C=C/C(C)=C/[C@@H]1CO[C@@H]1O[C@H](C)[C@@H](O)[C@@H](OC)[C@H]1OC
MIC [1]: < 0.5 µg/mL | MIC [2]: 0.25 µg/mL (≈ 0.294 µM) | MIC [3]: 0.25 µg/mL (≈ 0.294 µM) | MIC [4]: 8 µg/mL (≈ 9.41 µM) | MIC [5]: 2 µg/mL (≈ 2.35 µM) | MIC [6]: 1 µg/mL (≈ 1.18 µM) | ED50 [7]: 17 mg/kg | Concentration [8]: 1.2 µg/mL | Concentration [9]: 2.6 µg/mL | ED50 [10]: 9 mg/kg | MIC [11]: 0.25 µg/mL (≈ 0.294 µM) | MIC [12]: 2 µg/mL (≈ 2.35 µM) | Concentration [13]: 0.2 µg/mL | Concentration [14]: 5.6 µg/mL | MIC [15]: 1 µg/mL (≈ 1.18 µM) | MIC [16]: > 128 µg/mL | MIC [17]: 1 µg/mL (≈ 1.18 µM) | MIC [18]: 32 µg/mL (≈ 37.6 µM) | Concentration [19]: 4.8 µg/mL | Concentration [20]: 11.5 µg/mL | MIC [21]: 32 µg/mL (≈ 37.6 µM) | MIC [22]: 0.12 µg/mL (≈ 0.141 µM) | MIC [23]: 32 µg/mL (≈ 37.6 µM) | MIC [24]: < 0.5 µg/mL | MIC [25]: < 0.5 µg/mL | MIC [26]: 8 µg/mL (≈ 9.41 µM) | Concentration [27]: 2.4 µg/mL | MIC [28]: 8 µg/mL (≈ 9.41 µM) | MIC [29]: 8 µg/mL (≈ 9.41 µM) | MIC [30]: 1 µg/mL (≈ 1.18 µM) | MIC [31]: 0.25 µg/mL (≈ 0.294 µM) | Concentration [32]: 3.4 µg/mL | MIC [33]: 16 µg/mL (≈ 18.8 µM) | MIC [34]: 0.25 µg/mL (≈ 0.294 µM)
